Measured values from ChEMBL document CHEMBL1649147, “Antistaphylococcal activity of dihydrophthalazine antifolates, a family of novel antibacterial drugs” (2009).
Values after ≈ are worked out from the molar mass of the structure shown.

Key:
[1] = system: Staphylococcus epidermidis; test: Antibacterial activity against methicillin-susceptible coagulase-negative Staphylococcus epidermidis 051 after 50 passages by agar dilution method; assay type: functional
In short: (§1)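 Daily serial passage for up to 50 days at 35°C for 24 h in 1 ml MHB. Each transfer used 10 µl from the tube nearest the MIC (1–2 dilutions below) with the same turbidity as the drug-free control. MICs were measured by agar dilution, with changes given as log2 steps.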

[2] = system: Staphylococcus epidermidis; test: Antibacterial activity against methicillin-susceptible coagulase-negative Staphylococcus epidermidis 057 after 50 passages by agar dilution method; assay type: functional; in short: as §1
[3] = system: Staphylococcus epidermidis; test: Antibacterial activity against methicillin-resistant, vancomycin-intermediate coagulase-negative Staphylococcus epidermidis 225 after 50 passages by agar dilution method; assay type: functional
In short: (§2)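 Daily serial passage for up to 50 days at 35°C for 24 h in 1 ml MHB. […] Each transfer used 10 µl from the tube nearest the MIC (1–2 dilutions below) with the same turbidity as the drug-free control. […] MICs were measured by agar dilution, with changes given as log2 steps.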

[4] = system: Staphylococcus epidermidis; test: Antibacterial activity against methicillin-resistant, Linezolid non-susceptible coagulase-negative Staphylococcus epidermidis 345 after 50 passages by agar dilution method; assay type: functional; in short: as §1
Staphylococcus aureus [5] = test: Antibacterial activity against Staphylococcus aureus 505 assessed as change in MIC by agar dilution method after serial passages in presence of antibiotic relative to control; assay type: functional
In short: (§3)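 Serial passage under drug. Inoculum was ~1 × 10^6 CFU/ml from overnight MHA growth, in 1 ml MHB at 35°C for 24 h. Drug ranged from 4 log2 steps above to 3 log2 steps below the MIC. […] MIC change is given as log2 steps.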

Staphylococcus aureus [6] = test: Antibacterial activity against Staphylococcus aureus ATCC 43300 assessed as change in MIC by agar dilution method after serial passages in presence of antibiotic relative to control; assay type: functional; in short: as §3
Staphylococcus aureus [7] = test: Antibacterial activity against Staphylococcus aureus 145 assessed as change in MIC by agar dilution method after serial passages in the absence of antibiotic relative to control; assay type: functional
In short: (§4)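 After drug-selective serial passage, selected clones were passaged 10 times in antibiotic-free MHB. MICs were then redetermined, and the change is expressed as log2 dilution steps.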

[8] = system: Staphylococcus epidermidis; test: Antibacterial activity against coagulase-negative Staphylococcus epidermidis 345 assessed as change in MIC by agar dilution method after serial passages in presence of antibiotic relative to control; assay type: functional; in short: as §3
Staphylococcus aureus [9] = test: Antibacterial activity against Staphylococcus aureus 145 after 37 passages by agar dilution method; assay type: functional; in short: as §3
Staphylococcus aureus [10] = test: Antibacterial activity against vancomycin-resistant Staphylococcus aureus VRS1 after 15 passages by agar dilution method; assay type: functional; in short: as §2
Staphylococcus aureus [11] = test: Antibacterial activity against vancomycin-resistant Staphylococcus aureus VRS1 after 10 passages in MHB without antibiotic by agar dilution method; assay type: functional
In short: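 Clones from the end of drug passage were transferred 10 times in MHB without antibiotic, then retested by agar dilution. MIC change is expressed as log2 dilution steps.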

[12] = system: Staphylococcus epidermidis; test: Antibacterial activity against coagulase-negative Staphylococcus epidermidis 051 after 50 passages by agar dilution method; assay type: functional; in short: as §3
Staphylococcus aureus [13] = test: Antibacterial activity against Tmp-susceptible Staphylococcus aureus by agar dilution method; assay type: functional
In short: (§5)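 MICs by agar dilution on Mueller-Hinton agar following CLSI guidelines. S. aureus ATCC 29213 and E. faecalis ATCC 29212 were run as quality controls with each set, and test-strain MICs were kept only if control MICs fell within acceptable ranges.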

Staphylococcus aureus [14] = test: Antibacterial activity against Tmp-resistant Staphylococcus aureus by agar dilution method; assay type: functional; in short: as §5
Staphylococcus aureus [15] = test: Antibacterial activity against methicillin-susceptible Staphylococcus aureus ATCC 29213 by broth macrodilution method; assay type: functional; details: ATCC29213
Staphylococcus aureus [16] = test: Antibacterial activity against methicillin-resistant Staphylococcus aureus ATCC 43300 by broth macrodilution method; assay type: functional; details: ATCC43300
Staphylococcus aureus [17] = test: Antibacterial activity against vancomycin-resistant Staphylococcus aureus VRS1 by broth macrodilution method; assay type: functional
In short: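 Michigan VRSA strain, one of 12 staphylococci later used in time-kill studies. MIC was determined by broth macrodilution and reported in μg/ml.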

[18] = system: Staphylococcus epidermidis; test: Antibacterial activity against methicillin-resistant coagulase-negative Staphylococcus epidermidis 074 by broth macrodilution method; assay type: functional
[19] = system: Staphylococcus epidermidis; test: Antibacterial activity against methicillin-resistant coagulase-negative Staphylococcus epidermidis 225 by broth macrodilution method; assay type: functional
[20] = system: Staphylococcus epidermidis; test: Antibacterial activity against methicillin-resistant coagulase-negative Staphylococcus epidermidis 345 by broth macrodilution method; assay type: functional
Staphylococcus aureus [21] = test: Antibacterial activity against methicillin-susceptible, vancomycin-intermediate Staphylococcus aureus 505 after 50 passages by agar dilution method; assay type: functional; in short: as §2
Staphylococcus aureus [22] = test: Antibacterial activity against methicillin-resistant Staphylococcus aureus 145 after 37 passages by agar dilution method; assay type: functional; in short: as §3
Staphylococcus aureus [23] = test: Antibacterial activity against methicillin-resistant and vancomycin-resistant Staphylococcus aureus VRS1 after 15 passages by agar dilution method; assay type: functional; in short: as §2
[24] = system: Staphylococcus epidermidis; test: Antibacterial activity against coagulase-negative Staphylococcus epidermidis 345 after 50 passages by agar dilution method; assay type: functional; in short: as §3
[25] = system: Staphylococcus epidermidis; test: Antibacterial activity against coagulase-negative Staphylococcus epidermidis 345 after 10 passages in MBH without antibiotic by agar dilution method; assay type: functional; in short: as §4
[26] = system: Staphylococcus epidermidis; test: Antibacterial activity against coagulase-negative Staphylococcus epidermidis 051 by agar dilution method; assay type: functional; in short: as §5
[27] = system: Staphylococcus epidermidis; test: Antibacterial activity against coagulase-negative Staphylococcus epidermidis 345 by agar dilution method; assay type: functional; in short: as §5
[28] = system: coagulase-negative staphylococci; test: Antibacterial activity against Tmp-resistant coagulase-negative staphylococci by agar dilution method
[29] = system: coagulase-negative staphylococci; test: Antibacterial activity against Tmp-susceptible coagulase-negative staphylococci by agar dilution method
[30] = system: coagulase-negative staphylococci; test: Antibacterial activity against methicillin-resistant coagulase-negative staphylococci by agar dilution method
[31] = system: Staphylococcus epidermidis; test: Antibacterial activity against methicillin-resistant, vancomycin-intermediate coagulase-negative Staphylococcus epidermidis 225 after 38 passages by agar dilution method; assay type: functional; in short: as §2
[32] = system: Staphylococcus epidermidis; test: Antibacterial activity against methicillin-resistant, Linezolid non-susceptible coagulase-negative Staphylococcus epidermidis 345 after 33 passages by agar dilution method; assay type: functional; in short: as §2
Staphylococcus aureus [33] = test: Antibacterial activity against Staphylococcus aureus 145 after 47 passages by agar dilution method; assay type: functional; in short: as §3
Staphylococcus aureus [34] = test: Antibacterial activity against methicillin-resistant Staphylococcus aureus 145 after 47 passages by agar dilution method; assay type: functional; in short: as §3
[35] = system: Staphylococcus epidermidis; test: Antibacterial activity against coagulase-negative Staphylococcus epidermidis 345 after 33 passages by agar dilution method; assay type: functional; in short: as §3
[36] = system: Staphylococcus epidermidis; test: Antibacterial activity against methicillin-susceptible coagulase-negative Staphylococcus epidermidis 057 after 23 passages by agar dilution method; assay type: functional; in short: as §2
Staphylococcus aureus [37] = test: Antibacterial activity against Staphylococcus aureus 145 after 50 passages by agar dilution method; assay type: functional; in short: as §3
Staphylococcus aureus [38] = test: Antibacterial activity against vancomycin-resistant Staphylococcus aureus VRS1 after 25 passages by agar dilution method; assay type: functional; in short: as §2
[39] = system: Staphylococcus epidermidis; test: Antibacterial activity against coagulase-negative Staphylococcus epidermidis 057 after 23 passages by agar dilution method; assay type: functional; in short: as §3
[40] = system: Staphylococcus epidermidis; test: Antibacterial activity against coagulase-negative Staphylococcus epidermidis 225 after 36 passages by agar dilution method; assay type: functional; in short: as §3
Staphylococcus aureus [41] = test: Antibacterial activity against methicillin-resistant Staphylococcus aureus 145 after 50 passages by agar dilution method; assay type: functional; in short: as §3

Row | Compound | fold change (FC) (Staphylococcus aureus [5]) | fold change (FC) (Staphylococcus aureus [6]) | fold change (FC) (Staphylococcus aureus [7]) | fold change (FC) [8] | MIC (Staphylococcus aureus [11]) | MIC50 (Staphylococcus aureus [13]) | MIC90 (Staphylococcus aureus [13]) | MIC50 (Staphylococcus aureus [14]) | MIC90 (Staphylococcus aureus [14]) | MIC (Staphylococcus aureus [15]) | MIC (Staphylococcus aureus [16]) | MIC (Staphylococcus aureus [17]) | MIC [18] | MIC [19] | MIC [20] | MIC (Staphylococcus aureus [21]) | MIC [25] | MIC [26] | MIC [27] | MIC50 [28] | also measured
1 | COc1ncc(C2c3ccccc3C=NN2C(=O)/C=C/c2cc(Cc3cnc(N)nc3N)cc(OC)c2OC)cn1 (stereo not given) | 6 | 7 | -4 | 7 | 128 µg/mL (≈ 232 µM) | 0.03 µg/mL (≈ 0.0543 µM) | 0.03 µg/mL (≈ 0.0543 µM) | 0.25 µg/mL (≈ 0.452 µM) | 0.5 µg/mL (≈ 0.905 µM) | 0.03 µg/mL (≈ 0.0543 µM) | 0.03 µg/mL (≈ 0.0543 µM) | 1 µg/mL (≈ 1.81 µM) | 0.06 µg/mL (≈ 0.109 µM) | 0.25 µg/mL (≈ 0.452 µM) | 0.06 µg/mL (≈ 0.109 µM) | 1 µg/mL (≈ 1.81 µM) | 2 µg/mL (≈ 3.62 µM) | 0.25 µg/mL (≈ 0.452 µM) | 0.125 µg/mL (≈ 0.226 µM) | 0.125 µg/mL (≈ 0.226 µM) | MIC [1]: 64 µg/mL (≈ 116 µM); MIC [2]: 128 µg/mL (≈ 232 µM); MIC [3]: 128 µg/mL (≈ 232 µM); MIC [4]: 16 µg/mL (≈ 29 µM); MIC (Staphylococcus aureus [9]): > 128 µg/mL; MIC (Staphylococcus aureus [10]): > 128 µg/mL; MIC [12]: 64 µg/mL (≈ 116 µM); MIC (Staphylococcus aureus [22]): > 128 µg/mL; MIC (Staphylococcus aureus [23]): > 128 µg/mL; MIC [24]: 16 µg/mL (≈ 29 µM); MIC90 [28]: 0.5 µg/mL (≈ 0.905 µM); MIC50 [29]: 0.016 µg/mL (≈ 0.029 µM); MIC90 [29]: 0.03 µg/mL (≈ 0.0543 µM); MIC50 [30]: 0.06 µg/mL (≈ 0.109 µM); MIC90 [30]: 0.5 µg/mL (≈ 0.905 µM)
2 | COc1cc(Cc2cnc(N)nc2N)cc(/C=C/C(=O)N2N=Cc3ccccc3C2c2cnc(N(C)C)nc2)c1OC (stereo not given) | 8 | 5 | 0 | 12 | > 128 µg/mL | 0.03 µg/mL (≈ 0.053 µM) | 0.03 µg/mL (≈ 0.053 µM) | 0.25 µg/mL (≈ 0.442 µM) | 0.5 µg/mL (≈ 0.884 µM) | 0.06 µg/mL (≈ 0.106 µM) | 0.03 µg/mL (≈ 0.053 µM) | 0.5 µg/mL (≈ 0.884 µM) | 0.06 µg/mL (≈ 0.106 µM) | 0.125 µg/mL (≈ 0.221 µM) | 0.06 µg/mL (≈ 0.106 µM) | 8 µg/mL (≈ 14.1 µM) | 2 µg/mL (≈ 3.54 µM) | 0.125 µg/mL (≈ 0.221 µM) | 0.06 µg/mL (≈ 0.106 µM) | 0.125 µg/mL (≈ 0.221 µM) | MIC [31]: > 128 µg/mL; MIC [32]: > 128 µg/mL; MIC (Staphylococcus aureus [33]): > 128 µg/mL; MIC (Staphylococcus aureus [34]): > 128 µg/mL; MIC [35]: > 128 µg/mL; MIC90 [28]: 0.5 µg/mL (≈ 0.884 µM); MIC50 [29]: 0.016 µg/mL (≈ 0.0283 µM); MIC90 [29]: 0.03 µg/mL (≈ 0.053 µM); MIC50 [30]: 0.06 µg/mL (≈ 0.106 µM); MIC90 [30]: 0.5 µg/mL (≈ 0.884 µM)
3 | COc1cc(Cc2cnc(N)nc2N)cc(/C=C/C(=O)N2N=Cc3ccccc3C2c2cnc(N3CCOCC3)nc2)c1OC (stereo not given) | 6 | 5 | 0 | 6 | > 128 µg/mL | 0.03 µg/mL (≈ 0.0494 µM) | 0.06 µg/mL (≈ 0.0987 µM) | 0.25 µg/mL (≈ 0.411 µM) | 0.5 µg/mL (≈ 0.823 µM) | 0.06 µg/mL (≈ 0.0987 µM) | 0.03 µg/mL (≈ 0.0494 µM) | 1 µg/mL (≈ 1.65 µM) | 0.25 µg/mL (≈ 0.411 µM) | 0.25 µg/mL (≈ 0.411 µM) | 0.125 µg/mL (≈ 0.206 µM) | 2 µg/mL (≈ 3.29 µM) | 2 µg/mL (≈ 3.29 µM) | 0.5 µg/mL (≈ 0.823 µM) | 0.06 µg/mL (≈ 0.0987 µM) | 0.125 µg/mL (≈ 0.206 µM) | MIC [1]: 64 µg/mL (≈ 105 µM); MIC [36]: > 128 µg/mL; MIC [4]: 4 µg/mL (≈ 6.58 µM); MIC (Staphylococcus aureus [37]): 128 µg/mL (≈ 211 µM); MIC (Staphylococcus aureus [38]): > 128 µg/mL; MIC [12]: 64 µg/mL (≈ 105 µM); MIC [39]: > 128 µg/mL; MIC [40]: > 128 µg/mL; MIC (Staphylococcus aureus [41]): 128 µg/mL (≈ 211 µM); MIC [24]: 4 µg/mL (≈ 6.58 µM); MIC90 [28]: 1 µg/mL (≈ 1.65 µM); MIC50 [29]: 0.03 µg/mL (≈ 0.0494 µM); MIC90 [29]: 0.06 µg/mL (≈ 0.0987 µM); MIC50 [30]: 0.06 µg/mL (≈ 0.0987 µM); MIC90 [30]: 0.5 µg/mL (≈ 0.823 µM)
